{"source": "paper PMC11696060", "about": "(Nature Communications, 2025)", "key": {"[1]": {"tested_on": "wild-type Arabidopsis seedlings", "assay": "Hypocotyl elongation assay, wild-type Arabidopsis co-treated with KAR2", "type": "in vivo, Arabidopsis thaliana", "settings": "0.3 µM KAR2"}, "[2]": {"tested_on": "wild-type Arabidopsis seeds", "type": "in vivo, Arabidopsis thaliana", "settings": "after high temperature, 1 µM KAR2", "summary_of_the_method": "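Sterilized, stratified Columbia seeds (~30 per well) sown on 0.2% phytoagar containing 1 µM KAR₂ and a concentration series of test compound. Incubated at 30 °C under continuous white light (20 μmol m⁻² s⁻¹) 48 h, then 22 °C for 48 h. Germination % = germinated/total seeds per well; 6 biological replicates, means ± SE; one-way ANOVA with Tukey's HSD.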"}}, "data": [{"smiles": "O=C(N1CCc2ccccc21)n1ccnn1", "note": "[KK094]", "values": [{"measurement": "Concentration at which KAR2-suppressed hypocotyl length is restored", "setting": "[1]", "value": 0.3, "unit": "µM"}, {"measurement": "Concentration inhibiting the recovery of seed germination by KAR2", "setting": "[2]", "value": 100, "unit": "µM"}]}]}
